Measured values as given in ChEMBL document CHEMBL5226322, “Harnessing the Role of HDAC6 in Idiopathic Pulmonary Fibrosis: Design, Synthesis, Structural Analysis, and Biological Evaluation of Potent Inhibitors” (J Med Chem, 2021).
pIC50: −log10 of the molar value. The source made the active and inactive calls. The calls are words filed in the database; no cut-off is given here.

What was measured:
Histone deacetylase 1 = Histone deacetylase 1 (Homo sapiens, UniProt Q13547); assay: Inhibition of human recombinant HDAC1 using ZMAL (Z-(Ac)Lys-AMC) as fluorogenic substrate incubated for 120 mins by microplate reader assay
Homo sapiens = organism: Homo sapiens; assay: Inhibition of broncho-sphere formation in IPF patient derived human lung organoid assessed as inhibition of 3D organoid formation at 0.1 to 50 nM incubated for 14 days by Bright-field microscopy analysis; format: functional; settings: dose 0.1-50 nM, time 14.0 day
Summary of the method: (§1)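 Airway basal cells from bronchial brushings of IPF patients, 10⁴ cells in Matrigel on transwell inserts with 1:1 BEGM/DMEM. Treated 14 days (1–50 nM per methods; 0.1–50 nM per legend), medium changed every 7 days.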

Airway basal cell = assay: Inhibition of spheroid count in IPF patient derived human Airway basal cell assessed as reduction in sphere count at 20 to 50 nM incubated for 14 days by Bright-field microscopy analysis; format: functional, cell-based; settings: dose 20-50 nM, time 14.0 day; summary of the method: as §1
[1] = Chemical stability of the compound at pH 3 incubated for 24 hrs by HPLC-UV analysis; format: physicochemical; settings: buffer, read-out: Stability
Summary of the method: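 Compound from 10 mM DMSO stock diluted to 250 μM (2.5% DMSO) in 50 mM acetic acid, pH 3.0. Held 24 h at 25 °C with orbital shaking. Analysed by RP-18 HPLC with UV at 254 nm. Percent remaining = peak area at 24 h / peak area at T0 × 100. Run in triplicate and averaged.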

[2] = Inhibition of cell proliferation in IPF patient derived human Airway basal cell incubated for 14 days by MTT assay; format: functional, cell-based; settings: 336 h
Summary of the method: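 IPF patient airway basal cell 3D organoid cultures (10⁴ cells in Matrigel, 1:1 BEGM/DMEM) treated 14 days at 1–50 nM, medium changed weekly. Proliferation read by colorimetric MTT on day 14. Mean ± SEM of triplicates, n=3; repeated-measures ANOVA/Friedman test. Reported IC50 is the mean of the count-based and MTT-based IC50s.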

[3] = Metabolic stability in human liver microsome assessed as intrinsic clearance at 5 uM in presence of NADPH incubated up to 60 mins by HPLC analysis; format: ADME; settings: microsomes, 1 h
Summary of the method: (§2)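 Compound at 5 μM, added in MeCN, incubated at 37 °C in 100 mM phosphate buffer pH 7.4 with 0.5 mg/mL human liver microsomal protein. Reaction started with an NADPH-generating system (2 mM NADPH, glucose-6-phosphate, G6P dehydrogenase, MgCl2). Stopped with MeCN at time points over 0–60 min. Remaining compound measured by RP-18 HPLC-UV at 254 nm, in triplicate. First-order depletion constant k; CLint = k × incubation volume / microsomal protein.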

[4] = Metabolic stability in human liver microsome assessed as apparent decay constant at 5 uM in presence of NADPH incubated up to 60 mins by HPLC analysis; format: ADME; settings: microsomes, 1 h; summary of the method: as §2
[5] = target: T1, Protein deacetylase HDAC6 (Homo sapiens, UniProt Q9UBN7); assay: Inhibition of human recombinant HDAC6 using ZMAL (Z-(Ac)Lys-AMC) as fluorogenic substrate incubated for 120 mins by microplate reader assay
T1 sequence (Q9UBN7 whole entry): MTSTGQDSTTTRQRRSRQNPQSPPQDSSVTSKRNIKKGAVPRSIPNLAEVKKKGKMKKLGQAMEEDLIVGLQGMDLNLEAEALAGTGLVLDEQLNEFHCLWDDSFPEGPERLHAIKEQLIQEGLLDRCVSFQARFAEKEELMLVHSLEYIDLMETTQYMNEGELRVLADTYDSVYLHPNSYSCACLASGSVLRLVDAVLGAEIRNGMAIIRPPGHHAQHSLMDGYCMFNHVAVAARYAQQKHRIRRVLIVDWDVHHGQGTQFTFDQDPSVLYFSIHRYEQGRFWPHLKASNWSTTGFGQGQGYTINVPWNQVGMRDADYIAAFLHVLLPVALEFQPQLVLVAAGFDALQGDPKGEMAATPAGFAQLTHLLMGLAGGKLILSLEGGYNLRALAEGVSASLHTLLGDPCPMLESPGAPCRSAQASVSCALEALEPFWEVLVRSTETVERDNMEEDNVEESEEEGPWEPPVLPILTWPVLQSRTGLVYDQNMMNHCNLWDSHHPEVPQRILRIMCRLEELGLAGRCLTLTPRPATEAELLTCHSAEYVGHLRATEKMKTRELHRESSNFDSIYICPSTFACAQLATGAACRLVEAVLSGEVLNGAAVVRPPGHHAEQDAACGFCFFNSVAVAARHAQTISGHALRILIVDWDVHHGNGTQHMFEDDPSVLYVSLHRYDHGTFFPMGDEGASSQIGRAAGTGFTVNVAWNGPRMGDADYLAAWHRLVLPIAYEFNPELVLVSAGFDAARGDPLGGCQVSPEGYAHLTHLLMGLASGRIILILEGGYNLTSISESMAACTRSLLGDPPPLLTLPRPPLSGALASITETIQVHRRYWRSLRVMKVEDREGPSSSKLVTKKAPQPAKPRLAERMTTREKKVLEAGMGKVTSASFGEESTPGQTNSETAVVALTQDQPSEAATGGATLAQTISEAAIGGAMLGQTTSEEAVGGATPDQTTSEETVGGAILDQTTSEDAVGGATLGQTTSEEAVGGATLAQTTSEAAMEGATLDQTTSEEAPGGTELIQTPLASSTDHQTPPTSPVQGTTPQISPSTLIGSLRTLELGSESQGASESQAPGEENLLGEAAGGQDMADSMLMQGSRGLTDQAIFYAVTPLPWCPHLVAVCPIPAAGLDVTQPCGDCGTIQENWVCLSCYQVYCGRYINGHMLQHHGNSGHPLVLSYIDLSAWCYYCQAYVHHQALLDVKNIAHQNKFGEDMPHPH

NIH3T3 = assay: Cytotoxicity in mouse NIH3T3 cells assessed as reduction in cell viability at 25 uM incubated for 24 hrs by neutral red uptake method based UV/visible spectrophotometer analysis; format: toxicity; settings: nih3t3, 24 h
Summary of the method: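 NIH3T3 mouse fibroblasts grown in DMEM with 10% FCS, L-glutamine/pen-strep and non-essential amino acids (37 °C, 5% CO2). Exposed 24 h to compound diluted from a DMSO stock into medium. Viability measured by Neutral Red uptake: 3 h in NR medium, then acetic acid/ethanol desorb, absorbance at 540 nm. Student's t-test, p<0.05.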

[6] = Mutagenecity in Salmonella typhimurium TA100 in presence of S9 fraction at 1 to 75 uM incubated for 90 mins by Ames test; format: toxicity, subcellular; settings: salmonella enterica subsp. enterica serovar typhimurium, s9, 1.5 h, dose 1-75 µM
Heart = assay: Cardiotoxicity in Langendorff-perfused Sprague-Dawley rat heart assessed as effect on QT interval time at 0.1 uM by ECG analysis (reference value: 76.2 +/-2.9 milliseconds); format: toxicity, tissue-based

Histone deacetylase 1, sequence (Q13547 whole entry): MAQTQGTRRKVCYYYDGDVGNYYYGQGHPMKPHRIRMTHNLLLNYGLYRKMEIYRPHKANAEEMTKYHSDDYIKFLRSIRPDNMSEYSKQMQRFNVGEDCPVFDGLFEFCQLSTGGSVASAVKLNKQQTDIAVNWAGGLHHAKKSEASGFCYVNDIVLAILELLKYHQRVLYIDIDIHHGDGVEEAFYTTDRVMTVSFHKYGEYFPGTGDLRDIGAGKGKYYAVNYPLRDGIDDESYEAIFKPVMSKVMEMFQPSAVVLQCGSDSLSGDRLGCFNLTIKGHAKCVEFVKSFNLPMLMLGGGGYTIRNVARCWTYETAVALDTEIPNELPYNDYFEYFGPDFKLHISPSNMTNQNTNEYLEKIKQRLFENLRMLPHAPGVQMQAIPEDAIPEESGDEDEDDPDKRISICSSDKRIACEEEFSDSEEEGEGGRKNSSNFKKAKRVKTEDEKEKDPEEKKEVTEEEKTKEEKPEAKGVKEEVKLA

SMILES | pIC50 (Histone deacetylase 1) | inhibition (Homo sapiens) | inhibition (Airway basal cell) | remaining at 24 h [1] | pIC50 [2] | CLH [3] | K [4] | pIC50 [5] | Activity (NIH3T3) | Activity [6] | Time (Heart)
CN1CCC2(CC1)c1ccccc1N(Cc1ccc(C(=O)NO)cc1)C2c1ccccc1F (racemic) | 5.31 | Dose-Dependent Effect | Active | 98% | 9.80 | 27.43 µL/min/mg | 0.01297 min⁻¹ | 7.55 | – | – | –
CC1(C)c2ccccc2N(Cc2ccc(C(=O)NO)cc2)C1c1cccnc1 (racemic) | 5.27 | Dose-Dependent Effect | Active | 89% | 8.14 | 25.46 µL/min/mg | 0.01357 min⁻¹ | 7.38 | 87% | Non-Toxic | 78 ms
